Here are results for 39 compounds from ChEMBL document CHEMBL4431325, “Design and Synthesis of Orally Bioavailable 4-Methyl Heteroaryldihydropyrimidine Based Hepatitis B Virus (HBV) Capsid Inhibitors” (J Med Chem, 2016).

The structures appear in SMILES notation.

The nature of series [1]: Intrinsic clearance in mouse liver microsomes at 1 uM preincubated for 10 mins followed by NADPH addition measured up to 30 mins by LC-MS/MS analysis. In kind it is ADME, Microsome. As to conditions: read-out: CLH; call rule not given here.
A short description of series [2]: Intrinsic clearance in human liver microsomes at 1 uM preincubated for 10 mins followed by NADPH addition measured up to 30 mins by LC-MS/MS analysis. The class given is ADME, Microsome. The note with it: read-out: CLH.
The nature of series [3]: Oral bioavailability in CD-1 mouse plasma administered as single dose by LC-MS/MS analysis. The class given is ADME, organism-based. The gist of the method: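 CD-1 mice (18-25 g) were used, with three mice per time point. The i.v. dose (5 mg/kg) was given in 6% Solutol/ethanol (1:1) plus 94% saline, and the oral dose (50 mg/kg) in 1% RC591. Blood was sampled at nine (i.v.) or eight (p.o.) time points into heparin. Plasma was analysed by LC-MS/MS, and parameters including F were derived noncompartmentally.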

Series [4] in a line: Cmax in CD-1 mouse liver at 50 mg/kg, po administered as single dose by LC-MS/MS analysis. Also on record: dose 50 mg/kg, route oral. The class given is ADME, organism-based.
Series [5] is described as follows: AUC (0 to t) in CD-1 mouse liver at 50 mg/kg, po administered as single dose by LC-MS/MS analysis. In kind it is ADME, organism-based. The note with it: in vivo.
A short description of series [6]: Half life in CD-1 mouse plasma at 50 mg/kg, po administered as single dose by LC-MS/MS analysis. In kind it is ADME, organism-based.
The nature of series [7]: Cmax in CD-1 mouse plasma at 5 mg/kg, iv administered as single dose by LC-MS/MS analysis. In kind it is ADME, organism-based. Also on record: dose 5 mg/kg, route intravenous.
The nature of series [8]: Clearance in CD-1 mouse plasma at 5 mg/kg, iv administered as single dose by LC-MS/MS analysis. The class given is ADME, organism-based.
Series [9] is described as follows: Volume of distribution at steady state in CD-1 mouse plasma at 5 mg/kg, iv administered as single dose by LC-MS/MS analysis. In kind it is ADME, organism-based. As to conditions: read-out: Vdss.
Series [10] is described as follows: Cmax in CD-1 mouse plasma at 50 mg/kg, po administered as single dose by LC-MS/MS analysis. In kind it is ADME, organism-based. Also on record: dose 50 mg/kg, route oral.
The nature of series [11]: AUC (0 to t) in CD-1 mouse plasma at 50 mg/kg, po administered as single dose by LC-MS/MS analysis. The class given is ADME, organism-based. The note with it: in vivo.
Series [12] can be described thus: Half life in CD-1 mouse plasma at 5 mg/kg, iv administered as single dose by LC-MS/MS analysis. The class given is ADME, organism-based.
Series [13] can be described thus: Drug uptake in CD-1 mouse heart at 5 mg/kg, iv or 50 mg/kg, po administered as single dose by LC-MS/MS analysis. As to conditions: in vivo. In kind it is ADME, organism-based.
Series [14] in a line: Drug uptake in CD-1 mouse lung at 5 mg/kg, iv or 50 mg/kg, po administered as single dose by LC-MS/MS analysis. The class given is ADME, organism-based. The note with it: in vivo.
A further series can be described thus: in vivo. The note with it: CD-1, mouse, other tissue, po, 50 mg/kg.
The nature of series [15]: Oral bioavailability in CD-1 mouse plasma at 50 mg/kg administered as single dose by LC-MS/MS analysis. In kind it is ADME, organism-based.
Series [16] in a line: Drug uptake in CD-1 mouse brain at 5 mg/kg, iv or 50 mg/kg, po administered as single dose by LC-MS/MS analysis. The class given is ADME, organism-based. As to conditions: in vivo.
Series [17] is described as follows: AUC (0 to t) in CD-1 mouse plasma at 5 mg/kg, iv administered as single dose by LC-MS/MS analysis. The class given is ADME, organism-based. The note with it: in vivo.
Series [18] can be described thus: Drug metabolism in human liver microsomes assessed as aromatization of dihydropyrimidine core at 1 uM preincubated for 10 mins followed by NADPH addition measured up to 30 mins by LC-MS/MS analysis. The class given is ADME, Microsome. The note with it: 0.5 h. A general note: Liver microsomes are a subcellular fraction often used to study metabolism.
Series [19] is described as follows: Stability in CD-1 mouse liver by LC-MS/MS analysis. The class given is ADME, tissue-based.
Series [20] in a line: Drug metabolism in mouse liver microsomes assessed as aromatization of dihydropyrimidine core at 1 uM preincubated for 10 mins followed by NADPH addition measured up to 30 mins by LC-MS/MS analysis. In kind it is ADME, Microsome. The note with it: 0.5 h.

`CC(C)OC(=O)C1=C(CN2CCOCC2)NC(c2nccs2)=NC1(C)c1ccc(F)cc1` (stereo unspecified): the CLint scaled at 1 µM in series [1] worked out at 88 mL/min/kg.

As to `COC(=O)C1=C(CN2CC(F)(F)C[C@H]2C(=O)OC)NC(c2nccs2)=N[C@@]1(C)c1ccc(F)cc1`, the CLint scaled at 1 µM in series [2] was determined as 23 mL/min/kg; in series [1], 90 mL/min/kg.

With `CC1(c2ccc(F)cc2)N=C(c2nccs2)NC(CN2CCOCC2)=C1C(N)=O` (stereo unspecified), the CLint scaled at 1 µM in [1] was 59 mL/min/kg.

Regarding `COC(=O)C1=C(CN2CCCCC2)NC(c2nccs2)=NC1(C)c1ccc(F)cc1` (stereo unspecified), the CLint scaled at 1 µM in [1] was determined as 88 mL/min/kg.

On to `CC1(c2ccc(F)cc2)N=C(c2nccs2)NC(CN2CCOCC2)=C1C#N` (stereo unspecified), for which the CLint scaled at 1 µM in [1] was 79 mL/min/kg.

For `COC(=O)C1=C(CN2CCCC(F)(F)C2)NC(c2nccs2)=NC1(C)c1ccc(F)cc1` (stereo unspecified), in [1], the CLint scaled at 1 µM worked out at 89 mL/min/kg.

As for `COC(=O)C1=C(CN2CCOCC2)NC(c2nccs2)=N[C@@]1(C)c1ccc(F)c(F)c1`, the CLint scaled at 1 µM in series [1] came to 89 mL/min/kg.

`COC(=O)C1=C(COC(C(=O)O)C(F)(F)F)NC(c2nccs2)=NC1(C)c1ccc(F)cc1` (stereo unspecified): the CLint scaled at 1 µM in series [1] is 24 mL/min/kg.

As to `COC(=O)C1=C(CN2CCC(O)CC2)NC(c2nccs2)=NC1(C)c1ccc(F)cc1` (stereo unspecified), in series [1], the CLint scaled at 1 µM was 81 mL/min/kg.

As for `COC(=O)C1=C(C)NC(c2nccs2)=NC1(C)c1ccc(C#N)cc1` (stereo unspecified), the CLint scaled at 1 µM in series [1] came out at 75 mL/min/kg.

Take `COC(=O)C1=C(C)NC(c2nccs2)=NC1(C)c1ccc(S(C)(=O)=O)cc1` (stereo unspecified): the CLint scaled at 1 µM in series [1] worked out at 57 mL/min/kg.

On to `COC(=O)C1=C(CN2CCOC[C@H]2C(=O)O)NC(c2nccs2)=N[C@@]1(C)c1ccc(F)cc1`, for which the CLint scaled at 1 µM in [2] was determined as 4.1 mL/min/kg; in series [1] it was 80 mL/min/kg.

For the compound `COC(=O)C1=C(C)NC(c2nccs2)=NC1(C)c1ccc(Cl)cc1` (stereo unspecified), in [1], the CLint scaled at 1 µM was found to be 85 mL/min/kg.

Take `CNC(=O)C1=C(CN2CCOCC2)NC(c2nccs2)=NC1(C)c1ccc(F)cc1` (stereo unspecified): in series [1], the CLint scaled at 1 µM turned out to be 77 mL/min/kg.

Consider `COC(=O)C1=C(CN2CCCS2(=O)=O)NC(c2nccs2)=NC1(C)c1ccc(F)cc1` (stereo unspecified), for which the CLint scaled at 1 µM in series [1] came to 79 mL/min/kg.

`COC(=O)C1=C(COCC(F)(F)F)NC(c2nccs2)=NC1(C)c1ccc(F)cc1` (stereo unspecified): in series [1], the CLint scaled at 1 µM was 81 mL/min/kg.

A word on the bioavailability: it is dose-corrected exposure relative to a reference, in per cent. Read a high bioavailability as good availability. For `COC(=O)C1=C(CN2CCOCC2)NC(c2nccs2)=N[C@@]1(C)c1ccc(F)cc1`, the bioavailability in series [3] came to 1.5%. The CLint scaled at 1 µM in [1] is 81 mL/min/kg.

For `COC(=O)C1=C(CN2CC(OC)C2)NC(c2nccs2)=NC1(C)c1ccc(F)cc1` (stereo unspecified), the CLint scaled at 1 µM in series [1] stood at 88 mL/min/kg.

For `COC(=O)C1=C(CN2CCC[C@@H]2C(=O)O)NC(c2nccs2)=N[C@@]1(C)c1ccc(F)cc1`, the CLint scaled at 1 µM in series [1] amounted to 60 mL/min/kg.

For the compound `COC(=O)C1=C(C)NC(c2nccs2)=NC1(C)c1ccc(F)c(F)c1` (stereo unspecified), the CLint scaled at 1 µM in series [1] was 83 mL/min/kg.

As for `CC1(c2ccc(F)cc2)N=C(c2nccs2)NC(CN2CCOCC2)=C1c1ncco1` (stereo unspecified), the CLint scaled at 1 µM in series [1] turned out to be 89 mL/min/kg.

Consider `COC(=O)C1=C(CN2CCOCC2(C)C)NC(c2nccs2)=NC1(C)c1ccc(F)cc1` (stereo unspecified), for which the CLint scaled at 1 µM in series [1] is 88 mL/min/kg.

On to `COC(=O)C1=C(CN2CCS(=O)(=O)CC2)NC(c2nccs2)=NC1(C)c1ccc(F)cc1` (stereo unspecified), for which, in series [1], the CLint scaled at 1 µM is 66 mL/min/kg.

For the compound `CC1(c2ccc(F)cc2)N=C(c2nccs2)NC(CN2CCOCC2)=C1C(=O)O` (stereo unspecified), the CLint scaled at 1 µM in series [1] is 6 mL/min/kg.

Consider `COC(=O)C1=C(CN2CCNCC2)NC(c2nccs2)=NC1(C)c1ccc(F)cc1` (stereo unspecified), for which the CLint scaled at 1 µM in series [1] was found to be 39 mL/min/kg.

The term Cmax denotes the peak of the concentration-time curve. As usually defined, the half-life is how long it takes for the measured level to halve. In general, clearance refers to a measure of how efficiently the substance is removed, as volume per time. Higher therefore signals a high capacity for elimination. Consider `COC(=O)C1=C(CN2CC(F)(F)C[C@H]2C(=O)O)NC(c2nccs2)=N[C@@]1(C)c1ccc(F)cc1`, for which the Cmax in series [4] turned out to be 41200 ng/mL; in [7], 12400 ng/mL; in series [10], 2470 ng/mL. Also, the AUCt in series [5] is 107000 µg/L/h; in series [11], 5420 µg/L/h; in [17], 1500 µg/L/h. Further, the figures for the half-life in series [6] and in [12] were 48 min and 10.8 min, respectively. For the same compound, the clearance in [8] is 55.3 mL/min/kg. Also, the Vd in [9] is 0.22 L/kg. Further, the values for the CLint scaled at 1 µM in series [2] and in series [1] were 12 mL/min/kg and 84 mL/min/kg, respectively. The Drug uptake result in [13], in series [14] and in series [16] was “Not Active” each time. Besides, in “in vivo”, the Kp turned out to be 20. Also, the bioavailability in series [15] came to 36%.

For `COC(=O)C1=C(CN2CCNC(=O)C2)NC(c2nccs2)=NC1(C)c1ccc(F)cc1` (stereo unspecified), in series [1], the CLint scaled at 1 µM is 81 mL/min/kg.

Regarding `COC(=O)C1=C(CN2CCC(F)(F)C2)NC(c2nccs2)=NC1(C)c1ccc(F)cc1` (stereo unspecified), the CLint scaled at 1 µM in series [1] is 89 mL/min/kg.

Consider `COC(=O)C1=C(CN2CCC(O)C2)NC(c2nccs2)=NC1(C)c1ccc(F)cc1` (stereo unspecified), for which the CLint scaled at 1 µM in series [1] worked out at 83 mL/min/kg.

Turning to `COC(=O)C1=C(CN(C)C2(C(=O)O)CC2)NC(c2nccs2)=NC1(C)c1ccc(F)cc1` (stereo unspecified), the CLint scaled at 1 µM in series [1] is 42 mL/min/kg.

Regarding `COC(=O)C1=C(CN2CCC[C@H]2C(=O)O)NC(c2nccs2)=N[C@@]1(C)c1ccc(F)cc1`, the figures for the CLint scaled at 1 µM in series [2] and in [1] were 2.3 mL/min/kg and 14 mL/min/kg, respectively.

Consider `COC(=O)C1=C(Cn2ccnc2)NC(c2nccs2)=NC1(C)c1ccc(F)cc1` (stereo unspecified), for which, in series [1], the CLint scaled at 1 µM is 69 mL/min/kg.

As for `COC(=O)C1=C(CN2CCC(F)(F)CC2)NC(c2nccs2)=NC1(C)c1ccc(F)cc1` (stereo unspecified), the CLint scaled at 1 µM in series [1] worked out at 88 mL/min/kg.

As for `COC(=O)C1=C(CN2CCOCC2=O)NC(c2nccs2)=NC1(C)c1ccc(F)cc1` (stereo unspecified), in series [1], the CLint scaled at 1 µM was determined as 80 mL/min/kg.

Regarding `COC(=O)C1=C(CN2CCC(C(F)(F)F)C2)NC(c2nccs2)=NC1(C)c1ccc(F)cc1` (stereo unspecified), the CLint scaled at 1 µM in series [1] was 88 mL/min/kg.

As to `COC(=O)C1=C(CN2CCOC[C@@H]2C(=O)O)NC(c2nccs2)=N[C@@]1(C)c1ccc(F)cc1`, in [1], the CLint scaled at 1 µM amounted to 61 mL/min/kg.

As to `COC(=O)C1=C(COC2CCOC2)NC(c2nccs2)=NC1(C)c1ccc(F)cc1` (stereo unspecified), in series [1], the CLint scaled at 1 µM was found to be 79 mL/min/kg.

Regarding `COC(=O)C1=C(CN2CC3CC2CO3)NC(c2nccs2)=NC1(C)c1ccc(F)cc1` (stereo unspecified), the CLint scaled at 1 µM in [1] stood at 84 mL/min/kg.

For `COC(=O)C1=C(C)NC(c2ncc(F)cc2F)=N[C@H]1c1ccc(F)cc1Cl`, the Drug metabolism entry in series [18] and in series [20] was “Metabolite_Detected” throughout. In addition, the Stability entry in series [19] is “Unstable”.
